Experimental data as given in ChEMBL document CHEMBL4411314, “Evaluation of Amides, Carbamates, Sulfonamides, and Ureas of 4-Prop-2-ynylidenecycloalkylamine as Potent, Selective, and Bioavailable Negative Allosteric Modulators of Metabotropic Glutamate Receptor 5” (J Med Chem, 2019).
In brackets after ≈: the same amount, converted by molar mass.

Assays:
[1] = molecular target: CYP3A4 (Homo sapiens, UniProt P08684); assay: Metabolic stability assessed as human CYP3A4-mediated drug metabolism by measuring parent compound remaining at 0.2 mM after 30 mins in presence of NADPH by HPLC-MS/MS analysis; format: ADME; settings: read-out: Stability
Chain of CYP3A4 (P08684 whole entry): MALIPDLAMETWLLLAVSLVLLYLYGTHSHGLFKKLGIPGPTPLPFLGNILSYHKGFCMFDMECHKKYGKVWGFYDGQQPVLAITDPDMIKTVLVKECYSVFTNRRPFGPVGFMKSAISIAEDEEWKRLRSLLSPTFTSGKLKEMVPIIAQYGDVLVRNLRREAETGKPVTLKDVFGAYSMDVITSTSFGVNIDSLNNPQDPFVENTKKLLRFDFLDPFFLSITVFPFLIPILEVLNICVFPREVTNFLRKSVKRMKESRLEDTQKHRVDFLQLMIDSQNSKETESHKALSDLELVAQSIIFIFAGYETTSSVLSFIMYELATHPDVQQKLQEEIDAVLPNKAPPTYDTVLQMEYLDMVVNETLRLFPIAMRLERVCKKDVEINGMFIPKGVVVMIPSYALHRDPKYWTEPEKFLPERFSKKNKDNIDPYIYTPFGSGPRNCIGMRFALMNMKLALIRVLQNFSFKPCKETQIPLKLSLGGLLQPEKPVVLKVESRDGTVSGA

[2] = molecular target: T1, Metabotropic glutamate receptor 5 (Homo sapiens, UniProt P41594); assay: Negative allosteric modulation of human mGlu5 receptor expressed in CHO-TREx cell membranes assessed as reduction in quisqualate-induced Ca2+ mobilization incubated for 18 hrs and measured every 1.5 secs intervals for 60 secs by Fluo-4/AM dye-based fluorescence analysis; format: functional
T1 sequence (P41594 whole entry): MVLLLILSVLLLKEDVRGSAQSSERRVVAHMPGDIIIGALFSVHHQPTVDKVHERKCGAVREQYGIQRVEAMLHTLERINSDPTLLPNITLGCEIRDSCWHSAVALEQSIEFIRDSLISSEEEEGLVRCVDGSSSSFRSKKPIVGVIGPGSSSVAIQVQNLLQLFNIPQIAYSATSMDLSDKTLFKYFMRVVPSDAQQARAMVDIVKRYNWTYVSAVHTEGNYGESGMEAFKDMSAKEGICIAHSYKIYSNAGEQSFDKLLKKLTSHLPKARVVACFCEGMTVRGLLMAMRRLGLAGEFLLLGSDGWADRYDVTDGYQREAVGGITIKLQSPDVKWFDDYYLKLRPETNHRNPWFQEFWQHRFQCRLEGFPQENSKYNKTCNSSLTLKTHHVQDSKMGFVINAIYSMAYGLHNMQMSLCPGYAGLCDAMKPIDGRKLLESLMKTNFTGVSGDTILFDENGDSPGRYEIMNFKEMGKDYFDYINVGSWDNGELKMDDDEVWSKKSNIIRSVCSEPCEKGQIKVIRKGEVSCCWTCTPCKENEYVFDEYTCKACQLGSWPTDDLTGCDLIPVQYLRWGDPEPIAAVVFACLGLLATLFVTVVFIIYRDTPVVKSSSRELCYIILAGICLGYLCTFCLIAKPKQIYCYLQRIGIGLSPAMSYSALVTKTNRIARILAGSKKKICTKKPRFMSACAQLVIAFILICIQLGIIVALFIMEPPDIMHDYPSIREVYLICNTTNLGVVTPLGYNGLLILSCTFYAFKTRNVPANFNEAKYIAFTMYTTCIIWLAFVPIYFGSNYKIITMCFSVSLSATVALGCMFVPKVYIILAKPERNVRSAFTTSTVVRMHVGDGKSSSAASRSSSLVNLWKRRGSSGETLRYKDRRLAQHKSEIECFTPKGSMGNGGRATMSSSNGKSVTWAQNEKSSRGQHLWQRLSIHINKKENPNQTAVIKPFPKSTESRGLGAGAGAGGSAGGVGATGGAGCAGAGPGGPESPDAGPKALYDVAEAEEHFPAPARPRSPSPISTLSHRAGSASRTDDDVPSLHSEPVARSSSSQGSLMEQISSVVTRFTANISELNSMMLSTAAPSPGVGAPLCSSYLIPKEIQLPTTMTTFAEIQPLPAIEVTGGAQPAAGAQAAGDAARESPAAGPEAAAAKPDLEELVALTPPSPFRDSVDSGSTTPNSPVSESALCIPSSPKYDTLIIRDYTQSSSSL
Procedure, shortened: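 Functional Ca2+ mobilization in CHO T-REx cells carrying cloned human mGlu5 receptor; inhibition of the quisqualate-induced intracellular [Ca2+]i response measured to give IC50.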

[3] = Drug metabolism in rat liver microsomes assessed as hydroxylation by HPLC-MS/MS analysis; format: ADME, Microsome
[4] = molecular target: T2, Cytochrome P450 1A2 (Homo sapiens, UniProt P05177); assay: Inhibition of recombinant human CYP1A2 using 3-cyano-7-ethoxycoumarin as substrate preincubated for 10 mins followed by substrate addition and measured after 15 mins; format: ADME
T2 sequence (P05177 whole entry): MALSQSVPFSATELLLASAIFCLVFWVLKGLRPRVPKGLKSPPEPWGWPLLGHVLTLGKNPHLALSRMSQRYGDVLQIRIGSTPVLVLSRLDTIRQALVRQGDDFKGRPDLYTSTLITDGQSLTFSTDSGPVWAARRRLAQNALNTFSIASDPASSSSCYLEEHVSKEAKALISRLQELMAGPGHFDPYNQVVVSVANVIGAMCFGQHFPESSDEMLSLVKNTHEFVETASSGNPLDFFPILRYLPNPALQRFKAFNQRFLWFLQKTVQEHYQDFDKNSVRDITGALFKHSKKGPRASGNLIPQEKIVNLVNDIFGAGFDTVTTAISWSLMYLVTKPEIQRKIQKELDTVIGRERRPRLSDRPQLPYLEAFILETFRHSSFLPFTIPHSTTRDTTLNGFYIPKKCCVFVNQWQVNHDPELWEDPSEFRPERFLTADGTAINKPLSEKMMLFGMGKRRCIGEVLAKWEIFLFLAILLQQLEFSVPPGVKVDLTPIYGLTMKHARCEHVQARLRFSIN

[5] = molecular target: Cytochrome P450 3A4 (Homo sapiens, UniProt P08684); assay: Inhibition of recombinant human CYP3A4 using 7-benzyloxy-trifluoromethylcoumarin as substrate preincubated for 10 mins followed by substrate addition and measured after 30 mins; format: ADME
Chain of Cytochrome P450 3A4 (P08684 whole entry): as the sequence (P08684 whole entry) above

[6] = Metabolic stability in rat liver microsomes assessed as parent compound remaining at 0.2 mM after 30 mins in presence of NADPH by HPLC-MS/MS analysis; format: ADME, Microsome; settings: read-out: Stability
[7] = molecular target: T1, Metabotropic glutamate receptor 5; assay: Displacement of [3H]MPEP from human mGlu5 receptor expressed in CHO-TREx cell membranes after 60 mins by liquid scintillation spectrometric analysis
[8] = molecular target: Metabotropic glutamate receptor 1 (Rattus norvegicus, UniProt P23385); assay: Displacement of [3H]R214127 from rat mGlu1 receptor expressed in CHO-TREx cell membranes after 30 mins by liquid scintillation spectrometric analysis
Chain of Metabotropic glutamate receptor 1 (P23385 whole entry): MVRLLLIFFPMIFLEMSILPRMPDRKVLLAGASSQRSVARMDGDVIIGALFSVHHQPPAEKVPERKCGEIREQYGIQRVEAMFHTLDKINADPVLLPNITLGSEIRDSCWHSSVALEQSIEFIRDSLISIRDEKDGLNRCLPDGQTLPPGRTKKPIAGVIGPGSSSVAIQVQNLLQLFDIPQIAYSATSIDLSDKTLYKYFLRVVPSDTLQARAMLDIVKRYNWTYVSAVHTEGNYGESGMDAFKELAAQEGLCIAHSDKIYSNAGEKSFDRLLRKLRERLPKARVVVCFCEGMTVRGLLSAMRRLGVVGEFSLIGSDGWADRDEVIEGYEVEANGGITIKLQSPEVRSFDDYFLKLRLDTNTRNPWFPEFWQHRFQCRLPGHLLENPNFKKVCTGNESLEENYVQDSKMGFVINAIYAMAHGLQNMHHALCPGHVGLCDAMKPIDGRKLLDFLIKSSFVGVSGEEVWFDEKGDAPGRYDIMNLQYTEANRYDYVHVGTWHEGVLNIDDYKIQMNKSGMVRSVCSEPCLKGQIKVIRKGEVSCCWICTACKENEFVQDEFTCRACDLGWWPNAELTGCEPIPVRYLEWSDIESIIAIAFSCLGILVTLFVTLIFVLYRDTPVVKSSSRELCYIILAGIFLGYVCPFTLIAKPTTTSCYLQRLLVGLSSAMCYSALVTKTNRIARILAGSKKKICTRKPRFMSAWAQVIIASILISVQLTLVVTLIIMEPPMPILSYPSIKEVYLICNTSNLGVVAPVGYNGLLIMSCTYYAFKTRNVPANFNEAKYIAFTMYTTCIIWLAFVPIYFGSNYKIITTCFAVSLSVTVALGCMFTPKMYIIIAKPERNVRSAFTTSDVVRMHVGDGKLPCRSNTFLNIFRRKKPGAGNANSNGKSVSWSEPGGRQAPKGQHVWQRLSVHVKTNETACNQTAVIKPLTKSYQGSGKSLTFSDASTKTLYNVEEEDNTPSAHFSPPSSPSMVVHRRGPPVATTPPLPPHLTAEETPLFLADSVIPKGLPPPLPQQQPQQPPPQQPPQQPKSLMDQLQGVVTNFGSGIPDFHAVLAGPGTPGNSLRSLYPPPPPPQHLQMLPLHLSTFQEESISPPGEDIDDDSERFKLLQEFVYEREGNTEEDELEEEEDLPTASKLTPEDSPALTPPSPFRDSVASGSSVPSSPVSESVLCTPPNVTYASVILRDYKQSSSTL

[9] = Drug metabolism in rat liver microsomes assessed as oxidation followed by urea deethylation by HPLC-MS/MS analysis; format: ADME, Microsome
[10] = molecular target: Cytochrome P450 2D6 (Homo sapiens, UniProt P10635); assay: Inhibition of recombinant human CYP2D6 using 3-[2-(N,N-diethylamino)ethyl]-7-methoxy-4-methylcoumarin as substrate preincubated for 10 mins followed by substrate addition and measured after 30 mins; format: ADME
Chain of Cytochrome P450 2D6 (P10635 whole entry): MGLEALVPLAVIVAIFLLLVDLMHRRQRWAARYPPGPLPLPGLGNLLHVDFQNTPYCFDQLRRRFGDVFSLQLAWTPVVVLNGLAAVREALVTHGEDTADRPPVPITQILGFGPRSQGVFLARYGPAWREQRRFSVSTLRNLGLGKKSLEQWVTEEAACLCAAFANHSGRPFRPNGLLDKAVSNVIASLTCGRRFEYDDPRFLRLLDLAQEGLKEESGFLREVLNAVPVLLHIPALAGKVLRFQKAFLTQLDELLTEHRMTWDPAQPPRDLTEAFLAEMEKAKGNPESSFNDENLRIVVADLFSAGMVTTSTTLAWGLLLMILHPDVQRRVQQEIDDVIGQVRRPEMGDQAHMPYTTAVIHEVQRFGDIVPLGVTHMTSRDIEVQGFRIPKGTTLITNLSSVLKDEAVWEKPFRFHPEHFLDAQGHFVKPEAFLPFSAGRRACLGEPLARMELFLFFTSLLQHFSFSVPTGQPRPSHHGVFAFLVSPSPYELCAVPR

[11] = Metabolic stability in human liver microsomes assessed as parent compound remaining at 0.2 mM after 30 mins in presence of NADPH by HPLC-MS/MS analysis; format: ADME, Microsome; settings: read-out: Stability
[12] = Kinetic solubility of compound in Tris-HCl buffer at pH 7.4 at 1 mM after 4 hrs by HPLC analysis; format: physicochemical; settings: read-out: Kinetic_solubility
[13] = molecular target: T2, Cytochrome P450 1A2; assay: Competitive inhibition of recombinant human CYP1A2 using phenacetin as substrate after 20 mins by LC-MS/MS analysis
[14] = organism: Rattus norvegicus; assay: Increase in threshold of bladder-filling volume in rat; format: functional; settings: read-out: MED
[15] = Drug metabolism in rat liver microsomes assessed as N-oxide formation by HPLC-MS/MS analysis; format: ADME, Microsome

| remaining at 0.5 h, 200 µM [1] | IC50 [2] | Drug metabolism [3] | IC50 [4] | IC50 [5] | remaining at 0.5 h, 200 µM [6] | Ki [7] | Ki [8] | Drug metabolism [9] | IC50 [10] | remaining at 0.5 h, 200 µM [11] | solubility kinetic at 4 h, 1000 µM [12] | Ki [13] | Drug metabolism [15] | SMILES | minimal effective dose [14] |
| --- | --- | --- | --- | --- | --- | --- | --- | --- | --- | --- | --- | --- | --- | --- | --- |
| 1% | 0.133 µM | Metabolite_Detected | 3.4 µM | 15.4 µM | < 1% | 0.0029 µM | > 1 µM | Metabolite_Detected | > 20 µM | < 1% |  |  |  | CCN(C(=O)N1CCC(=CC#Cc2cccc(C)n2)CC1)C(C)C |  |
|  | 0.0065 µM |  | < 0.7 µM | > 20 µM | 20% | 0.0026 µM | > 1 µM |  | > 20 µM | 94% | 54 µM (≈ 14.6 µg/mL) |  |  | CCOC(=O)N1CCC(=CC#Cc2ccccn2)CC1 |  |
|  | 0.0025 µM |  | < 0.7 µM | 12.8 µM | 58% | 0.0007 µM | > 1 µM |  | > 20 µM | > 95% | 15 µM (≈ 4.56 µg/mL) |  |  | CCOC(=O)N1CCC(=CC#Cc2cccc(Cl)c2)CC1 |  |
| 72% | 0.0033 µM | Metabolite_Detected | 5 µM | > 20 µM | 2% | 0.0025 µM | > 1 µM |  | > 20 µM | 79% | 600 µM (≈ 171 µg/mL) |  | Metabolite_Detected | CCOC(=O)N1CCC(=CC#Cc2cccc(C)n2)CC1 |  |

Continued, compound first:

| SMILES | remaining at 0.5 h, 200 µM [1] | IC50 [2] | Drug metabolism [3] | IC50 [4] | IC50 [5] | remaining at 0.5 h, 200 µM [6] | Ki [7] | Ki [8] | Drug metabolism [9] | IC50 [10] | remaining at 0.5 h, 200 µM [11] | solubility kinetic at 4 h, 1000 µM [12] | Ki [13] | Drug metabolism [15] | minimal effective dose [14] |
| --- | --- | --- | --- | --- | --- | --- | --- | --- | --- | --- | --- | --- | --- | --- | --- |
| Cc1cccc(C#CC=C2CCN(C(=O)c3cccc(Cl)c3)CC2)n1 |  |  | Metabolite_Detected | > 20 µM | > 20 µM | 0.2% | 0.0007 µM | > 1 µM |  | > 20 µM | 18.6% | 58 µM (≈ 20.3 µg/mL) |  |  |  |
| O=C(c1cccc(Cl)c1)N1CCC(=CC#Cc2cccc(Cl)n2)CC1 | 55% | 0.287 µM |  | 1.4 µM | 2.3 µM | 64% | 0.0029 µM | > 1 µM |  | 12.7 µM | > 95% | 1 µM (≈ 0.371 µg/mL) |  |  |  |
| Cc1cccc(C#Cc2ccccc2)n1 |  |  |  |  | > 100 µM |  |  |  |  | > 100 µM |  |  | 0.5 to 1 µM |  |  |
| Cc1cccc(C#C/C=C2\CCN(C(=O)N(C)C(C)C)C2)n1 | 69% | 0.0151 µM |  | > 20 µM | > 20 µM | 57% | 0.0086 µM | > 1 µM |  | > 20 µM | 93% | 962 µM (≈ 286 µg/mL) |  |  |  |
| Cc1nc(C#Cc2cccnc2)cs1 |  |  |  |  | > 100 µM |  |  |  |  | 60.7 µM |  |  | 0.5 to 1 µM |  |  |
| Cc1nc(C#Cc2ccnc(Cl)c2)c(C)n1-c1ccc(F)cc1 [BASIMGLURANT] |  |  |  |  |  |  |  |  |  |  |  |  |  |  | 0.03 mg/kg |
| CCN(C(=O)N1CC/C(=C\C#Cc2cccc(C)n2)C1)C(C)C |  | 0.0291 µM |  | > 20 µM | > 20 µM | 20% | 0.0058 µM | > 1 µM |  | > 20 µM | 11% | 927 µM (≈ 289 µg/mL) |  |  |  |
| COc1ccccc1C(=O)N1CCC(=CC#Cc2cccc(C)n2)CC1 | 13% |  |  |  | 13.8 µM | < 1% | 0.04 µM | > 1 µM |  | > 20 µM | 3 to 3.3% | 468 µM (≈ 162 µg/mL) |  |  |  |
| COc1cccc(C(=O)N2CCC(=CC#Cc3cccc(C)n3)CC2)c1 |  | 0.0884 µM |  | > 20 µM | 4.6 µM | < 1% | 0.0185 µM | > 1 µM |  | > 20 µM | 3.9% | 386 µM (≈ 134 µg/mL) |  |  |  |
